Results from different studies.
Technique: competition with immobilised ligand
RPS6KA1 N-terminal kinase domain: Ribosomal protein S6 kinase alpha-1, N-terminal kinase domain (RPS6KA1, Homo sapiens, UniProt Q15418)
RPS6KA1 C-terminal kinase domain: Ribosomal protein S6 kinase alpha-1, C-terminal kinase domain (RPS6KA1, Homo sapiens, UniProt Q15418)

The remaining binding of `O=C(c1ccc(Nc2ncc(Cl)c(-c3ccc(Cl)s3)n2)cc1)N1CCC(N2CCCC2)CC1` is reported as 53% (RPS6KA1 N-terminal kinase domain; binding; 1 µM).
With `CS(=O)(=O)NCC[C@H](NC(=O)c1cncc2c1cnn2-c1ccc(F)cc1)c1ccnc(S(C)(=O)=O)c1` the remaining binding was 100% (RPS6KA1 N-terminal kinase domain; cell-free assay; 1 µM).
The remaining binding of `Nc1ncc2c(n1)-c1c([nH]c3ccc(C#CC4CC4)cc13)CCCC2` is reported as 86% (RPS6KA1 C-terminal kinase domain; binding; 1 µM).
`O=C(Nc1cccnn1)N1CC(C/C=C/c2cncc(Oc3ccc(C(F)(F)F)cn3)n2)C1` gave a remaining binding of 92% (RPS6KA1 C-terminal kinase domain; cell-free assay; 1 µM).
For `COc1ccnn2ncc(-c3ccnc(N(C)C)n3)c12`, the remaining binding was 100% (RPS6KA1 N-terminal kinase domain; binding; 1 µM).
For `O=C(NCc1ncc(C(F)(F)F)cc1Cl)c1ccc2c(c1)C1(CCS(=O)(=O)CC1)[C@H](C1CC1)N2S(=O)(=O)c1ccc(F)cc1`, the remaining binding was 99% (RPS6KA1 C-terminal kinase domain; cell-free assay; 1 µM).
The remaining binding of `O=C(c1ccc(Nc2nccc(-c3cc4ccccc4s3)n2)cc1)N1CCC(N2CCCC2)CC1` is reported as 60% (RPS6KA1 C-terminal kinase domain; binding; 1 µM).
With `C[C@@H](c1ccc(-n2cnc3c(N)ncnc32)cc1)N1CCc2nn(C)c(Cc3ccccc3)c2C1=O` the remaining binding was 100% (RPS6KA1 C-terminal kinase domain; binding; 0.1 µM).
`COc1cc(-c2cn(C3CCc4c(F)cccc4N(CC(F)(F)F)C3=O)nn2)ccc1-n1cnc(C)c1` (stereo not drawn) has a remaining binding of 100% (RPS6KA1 C-terminal kinase domain; cell-free assay; 1 µM).
`O=C(NCC1CCOCC1)c1n[nH]cc1NC(=O)c1c(F)cccc1F` gave a remaining binding of 93% (RPS6KA1 C-terminal kinase domain; binding; 1 µM).
The remaining binding of `CN(CCCC(F)(F)F)c1nccc(-c2cnn3ncccc23)n1` is reported as 100% (RPS6KA1 N-terminal kinase domain; binding; 1 µM).
`FC(F)(F)Oc1cccc(-c2cnc3ccc(-c4ccncc4)nn23)c1` gave a remaining binding of 63% (RPS6KA1 N-terminal kinase domain; binding; 5 µM).
With `F[C@@H]1CCN(c2nccc(-c3cnn4ncccc34)n2)C1` the remaining binding was 100% (RPS6KA1 N-terminal kinase domain; binding; 1 µM).
`O=C(Nc1c[nH]nc1C(=O)NC1CCNCC1)c1cc(F)cc(F)c1` gave a remaining binding of 100% (RPS6KA1 C-terminal kinase domain; binding; 1 µM).
`O=C(NCCCC1CCCCC1)c1ccc(CNC(=O)c2cnn(-c3ccccc3)c2C(F)(F)F)cc1` gave a remaining binding of 100% (RPS6KA1 N-terminal kinase domain; cell-free assay; 0.1 µM).
`O=C(c1ccc(Nc2ncc(Cl)c(-c3cc4ccccc4s3)n2)cc1)N1CCC(N2CCCC2)CC1` gave a remaining binding of 63% (RPS6KA1 N-terminal kinase domain; binding; 1 µM).
With `C[C@H]1CCN(c2nccc(-c3cnn4ncccc34)n2)C1` the remaining binding was 94% (RPS6KA1 N-terminal kinase domain; binding; 1 µM).
`CCN1CCN(Cc2ccc(C(=O)Nc3ccc(C)c(Oc4ccc5c(c4)CC(=O)N5)c3)cc2C(F)(F)F)CC1` gave a remaining binding of 95% (RPS6KA1 C-terminal kinase domain; binding; 1 µM).
The remaining binding of `O=C(NCCCN1CCOCC1)c1ccc(Nc2ncc(Cl)c(-c3ccc(Cl)s3)n2)cc1` is reported as 72% (RPS6KA1 C-terminal kinase domain; binding; 1 µM).
`CO[C@@H](C)c1c(Nc2ccc([C@H](N(C)C(=O)C3CCS(=O)(=O)CC3)C(F)(F)F)cc2)cnc2cc(Cl)nn12` gave a remaining binding of 91% (RPS6KA1 C-terminal kinase domain; cell-free assay; 1 µM).
The remaining binding of `c1cncc(-c2cccc(Nc3nccc(NC4CCCCC4)n3)c2)c1` is reported as 9.9% (RPS6KA1 N-terminal kinase domain; binding; 10 µM).
The remaining binding of `N[C@H]1CCN(c2nccc(-c3cnn4ncccc34)n2)C1` is reported as 100% (RPS6KA1 N-terminal kinase domain; binding; 1 µM).
With `O=C(NS(=O)(=O)c1ccc(NCC2CCOCC2)c([N+](=O)[O-])c1)c1ccc(N2CCN(Cc3ccc(C(F)(F)F)cc3-c3ccc(Cl)cc3)CC2)cc1Oc1cnc2[nH]ccc2c1` the remaining binding was 95% (RPS6KA1 N-terminal kinase domain; cell-free assay; 1 µM).
The remaining binding of `Cc1cnc(Nc2ccc(C(=O)N3CCC(N4CCCC4)CC3)cc2)nc1-c1cc2ccccc2s1` is reported as 74% (RPS6KA1 C-terminal kinase domain; binding; 1 µM).
`CNC(=O)[C@@H]1CC[C@@H](n2c(-c3ccc4cnccc4c3)nc3ccc(C(=O)NCc4cccc(C(N)=O)c4)cc32)C1` gave a remaining binding of 100% (RPS6KA1 C-terminal kinase domain; binding; 1 µM).
For `C=CC(=O)N1CCC(C(=O)NCC(=O)N2CCN(c3nc(-c4cnc(N)nc4C(F)F)nc(N4CCOCC4)n3)CC2)CC1`, the remaining binding was 100% (RPS6KA1 N-terminal kinase domain; binding; 1 µM).
The remaining binding of `CN(c1nccc(-c2cnn3ncccc23)n1)C1CC1` is reported as 100% (RPS6KA1 N-terminal kinase domain; binding; 1 µM).
For `O=C(NCCCN1CCOCC1)c1ccc(Nc2nccc(-c3cc4ccccc4s3)n2)cc1`, the remaining binding was 87% (RPS6KA1 N-terminal kinase domain; binding; 1 µM).
`COc1cnc(Nc2cccc(S(N)(=O)=O)c2)nc1N1CCN(c2ccccc2)C(=O)C1` gave a remaining binding of 92% (RPS6KA1 C-terminal kinase domain; binding; 1 µM).
With `CC1CCCN1c1nccc(-c2cnn3ncccc23)n1` (stereo not drawn) the remaining binding was 100% (RPS6KA1 N-terminal kinase domain; binding; 1 µM).
With `CC(=O)c1c(NS(C)(=O)=O)c2cc(-c3ccc(Cl)cc3)c(-c3ccc(Cl)cc3Cl)nc2n(C)c1=O` the remaining binding was 88% (RPS6KA1 C-terminal kinase domain; cell-free assay; 1 µM).
For `COc1ncc2cc3ccccc3nc2c1C#N`, the remaining binding was 49% (RPS6KA1 C-terminal kinase domain; cell-free assay; 5 µM).
For `COc1cnc(Nc2cccc(S(N)(=O)=O)c2)nc1N1CCN(c2ccccc2)CC1`, the remaining binding was 100% (RPS6KA1 N-terminal kinase domain; binding; 1 µM).
